# Compound activity (PubChem)
# Rce1 inh: yeast Ras-converting enzyme inhibition; Q03530; yeast membranes, quenched prenylated peptide cleavage fluorescence; calls only; hit rate 0.27% among 290,000; AID 2563;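 active means fall in fluorescence gain of 50% or more versus controls, with final raw signal at or below 3038400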;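 further: plate controls were neutral control wells for no effect and wells lacking membranes for full effect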
# Target sequence (Q03530 whole entry, looked up): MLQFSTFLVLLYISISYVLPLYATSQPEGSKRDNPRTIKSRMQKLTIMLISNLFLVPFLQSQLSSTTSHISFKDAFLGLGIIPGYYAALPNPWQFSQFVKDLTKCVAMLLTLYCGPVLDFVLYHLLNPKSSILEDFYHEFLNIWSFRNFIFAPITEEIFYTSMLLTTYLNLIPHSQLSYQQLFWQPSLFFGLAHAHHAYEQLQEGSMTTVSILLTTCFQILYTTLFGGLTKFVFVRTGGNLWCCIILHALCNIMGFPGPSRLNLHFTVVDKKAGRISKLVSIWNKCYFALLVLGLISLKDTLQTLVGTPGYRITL
# Rev-erbA mod: Rev-erb alpha (human) modulation. P20393. Rev-erbα–FITC-DNA binding, fluorescence polarization, 90 min. activity, % at 10 µM. hit rate 0.79% among 370,000;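 active means activity above about 14%, limit read from the data; passing the limit was not always enough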;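 further: 0% = DMSO wells with 35 nM protein and 100% = DMSO wells with 750 nM protein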
# PG9 Ab binder: small molecules binding HIV-1 gp120 antibody PG9. inhibition, % at 6.7 µM. TR-FRET gp120-PG9 antibody binding. hit rate 0.43% among 360,000; in the data active means inhibition above about 8.5%
# UCH37 inh: human UCH37 deubiquitinating enzyme inhibition. Q9Y5K5. purified proteasome/UCH37, Ub-AMC cleavage fluorescence. inhibition, % (test concentration not listed). hit rate 0.33% among 330,000;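 active means mean inhibition over replicate wells above about 20%, limit read from the data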;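 further: 0% = compound-free wells with enzyme and 100% = wells lacking proteasome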
# Target sequence (Q9Y5K5 whole entry, looked up): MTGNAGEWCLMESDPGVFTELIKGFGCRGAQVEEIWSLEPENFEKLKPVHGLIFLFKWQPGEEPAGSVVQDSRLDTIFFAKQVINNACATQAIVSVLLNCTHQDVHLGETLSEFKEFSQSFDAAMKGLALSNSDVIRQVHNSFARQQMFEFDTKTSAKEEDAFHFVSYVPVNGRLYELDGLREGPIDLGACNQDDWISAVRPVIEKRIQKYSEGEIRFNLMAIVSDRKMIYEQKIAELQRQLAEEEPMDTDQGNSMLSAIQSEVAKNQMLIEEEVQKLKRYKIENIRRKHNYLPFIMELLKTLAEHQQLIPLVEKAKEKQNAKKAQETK
#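 Material: human UCH37 enzyme supplied as purified proteasome complex. Measure: % inhibition of Ub-AMC cleavage fluorescence. Medium: pH 7.4 Tris-HCl (50 mM) with ovalbumin, ATP-MgCl2, DTT. Times: 30 min preincubation with enzyme, 25 min cleavage at room temperature. Detection: AMC fluorescence intensity at 355/460 nm.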
# Yeast superoxide: lowers age-related superoxide in aged yeast cells | S. cerevisiae aged cells, superoxide DHE fluorescence; hits give low values | superoxide response (% of plate mean), % at 10 µM | hit rate 0.18% among 330,000;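 active means superoxide response under a set limit, about three screen SD below normal, cut at about 65% in these data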;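 further: yeast aged for seven days with compound at 30 °C before DHE staining; 100% = average MFI of all compound-treated wells on the plate with controls excluded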
# beta cell repl: inducers of beta-cell replication in MIN6 cells; AID 2380; MIN6 cells proliferation, ATPlite luminescence, 48 h; cells starved in 0.2% serum; 100% = growth in 10% serum; proliferation, % at 10 µM; hit rate 0.29% among 330,000;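 active means compounds whose signal lies at least 3.5 SD above the mean of all wells on their plate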;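 further: 0% = DMSO-treated cells in low-serum medium and 100% = 10% serum control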
# PG9 bind confirm: confirmation of small molecules binding HIV-1 gp120 antibody PG9. shares compounds with PG9 Ab binder. hit rate 90% among 1,500. TR-FRET PG9 antibody binding, biochemical. AID 651571. inhibition, % at 6.7 µM; in the data active means inhibition above about 9%
# PGV04 counter: PGV04 control antibody binding, counter-screen | shares compounds with PG9 Ab binder | TR-FRET PGV04 antibody-gp120 binding, biochemical | inhibition, % at 6.7 µM | hit rate 95% among 1,500; in the data active means inhibition above about 9.5%
# PG9 bind DR: PG9 antibody binding, dose response. shares compounds with PG9 Ab binder. TR-FRET PG9 antibody-gp120 binding inhibition. IC50, µM. 95 tested, under 10 active. AID 651848; in the data active means IC50 below about 10 µM
# PGV04 DR counter: PGV04 binding, dose response counter-screen; hit rate 20% among 95; IC50, µM; TR-FRET binding to control antibody PGV04; shares compounds with PG9 Ab binder
# PG126 binding DR: binds control antibody PG126 in PG9 counter-screen; TR-FRET binding to antibody PG126, counterscreen; IC50, µM; shares compounds with PG9 Ab binder; hit rate 20% among 95
# Rev-erbA confirm: Rev-erb alpha (human) modulation, hit confirmation; shares compounds with Rev-erbA mod; Rev-erb alpha FITC-DNA binding, fluorescence polarization, 90 min; activation, % at 25 µM; hit rate 61% among 3,000;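 active means activation at or above a set limit, or at least 3 SD above the negative control mean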;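 further: 0% = 35 nM protein with DMSO and 100% = 750 nM protein high control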
# RORg counter: RORgamma DNA-binding activity, dose-response counter-screen. purified RORgamma protein-FITC-DNA binding, fluorescence polarization. AID 1259320. shares compounds with Rev-erbA mod. hit rate 8% among 910. IC50, µM;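 active means Compounds whose fitted half-maximal concentration for disrupting protein-DNA binding is below 10 micromolar; the record names Rev-erb in its text, so the target is in doubt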
# An asterisk follows results filed as active; i = inactive; / = no result shown. Most compounds without a hit are left out; they make up all but 1.9% or so of the library. Unless noted, no stated cut-off is given here; in the data, active means IC50 below about 9 µM; inactive means the rest.
SMILES,Rce1 inh,Rev-erbA mod,PG9 Ab binder,UCH37 inh,Yeast superoxide,beta cell repl,PG9 bind confirm,PGV04 counter,Rev-erbA confirm,others
CCN(CC)CCCNC(=O)c1ccc2c(SCC(=O)O)c3c(nc2c1)CCC3,i,/,/,/,89,-2,/,/,/,
CCN(CC)c1nc(N)c(C#N)c(CC#N)c1C#N,i,1,0,0,111,3,/,/,/,
O=C(NCCc1ccc(Cl)cc1)c1ccc2nccnc2c1,i,14*,-1,1,75,5,/,/,5,
COCCNc1nc2c(S(=O)(=O)c3cc(C)ccc3C)nnn2c2ccccc12,i,45*,46*,-148,109,-4,29*,55*,19*,
CCCOc1ccc(C(=O)Nc2nc(C)c(Cc3ccc4c(c3)OCO4)s2)cc1,i,128*,61*,-10,89,-4,25*,31*,83*,RORg counter=>40
COc1ccccc1CNC(=O)COC(=O)c1cccnc1SCC(=O)NCc1ccccc1OC,i,47*,19*,-2,110,-1,29*,43*,31*,RORg counter=>40
O=C(CSc1nnc2ccccn12)Nc1ccc2c(c1)OCO2,i,5,-1,-1,122,-1,/,/,/,
Cc1sc2ncnc(N3CCC(C(=O)Nc4ccc(C#N)cc4)CC3)c2c1C,i,27*,15*,-10,103,2,16*,10*,19*,PG9 bind DR=>67;PGV04 DR counter=8.4*;PG126 binding DR=8.7*
CCOC(=O)c1cn2ccc(C)cc2n1,i,0,-1,-16,105,-3,/,/,/,
COc1ccc(OC)c(-c2cc(C(=O)Nc3cc(C)on3)no2)c1,i,21*,3,-140,82,-3,/,/,16,
O=C(O)CCc1ccc(-c2ccc(Cl)cc2)n1Cc1ccco1,i,-6,-2,2,112,0,/,/,/,
Cc1cc(NC(=O)CSc2nc3c(C)cccc3cc2C#N)no1,i,83*,27*,-10,94,0,43*,72*,53*,RORg counter=>40
CCc1cc2cc(C(=O)Nc3ccc(F)cc3)sc2s1,i,78*,46*,3,80,-3,53*,60*,63*,RORg counter=>40
N#Cc1ccsc1NC(=O)COC(=O)c1cc(Br)ccc1O,i,48*,34*,-1,109,-6,38*,60*,32*,RORg counter=>40
COc1cc(OC)cc(-c2c(Sc3ccccc3)c3cc(-c4ccc5c(c4)OCCO5)ccc3n2C)c1,/,23*,45*,/,/,/,55*,73*,21*,
O=C(COc1ccc(-c2ccccc2)cc1)NN=Cc1ccccc1Br,/,/,/,4,/,/,/,/,/,
CC(C)c1ccc(C(=O)NCc2ccc(Cl)cc2)cc1,i,-4,-1,5,98,0,/,/,/,
C(=NN1CCOCC1)c1cn(-c2ccccc2)nc1-c1ccccc1,/,/,/,1,/,/,/,/,/,
O=S(=O)(c1ccc(Cl)cc1)N1CCN(c2nc(-c3cccs3)nc3ccccc23)CC1,i,29*,-2,-12,/,/,/,/,14,
CC(=NNC(=O)c1ccc(NS(=O)(=O)c2cccs2)cc1)c1ccccn1,/,/,/,6,/,/,/,/,/,
CCOc1ccc(NC(=O)COc2ccc(C(=O)NCc3cccnc3)cc2OC)cc1,i,-5,-2,-2,109,3,/,/,/,
Cn1c2ccccc2c(=O)c2c(=O)n(Cc3ccccc3)c(-c3ccc(F)cc3)nc21,i,28*,21*,4,104,-1,28*,39*,30*,
O=C(COC(=O)c1cc(Br)ccc1O)Nc1cccnc1Cl,i,66*,38*,-3,98,2,13*,31*,39*,RORg counter=>40
O=C(Nc1nnc(-c2ccc3c(c2)OCCO3)o1)c1ccc(Cc2ccccc2)cc1,i,31*,2,-7,101,-6,/,/,3,
CC1=NN(c2ccccc2)C(=O)/C1=C\C=C1/N(C)c2ccccc2C1(C)C,/,79*,-4,6,129,-3,/,/,87*,RORg counter=8.6*
SMILES,Rce1 inh,Rev-erbA mod,PG9 Ab binder,UCH37 inh,Yeast superoxide,beta cell repl,PG9 bind confirm,PGV04 counter,Rev-erbA confirm,others
NS(=O)(=O)c1ccc2nc(NC(=O)c3ccc4c(c3)OCCO4)sc2c1,i,33*,37*,-19,108,1,33*,46*,12,
C=CCOC(=O)c1sc(NC(=O)c2ccc(OC)cc2)nc1C,i,39*,18*,1,98,-1,22*,39*,25*,
CCn1c2ccccc2c2cc(C3C(C#N)=C(N)Oc4n[nH]c(COC)c43)ccc21 (stereo not given),i,5,0,-6,105,-4,/,/,/,
CCc1nc2ccccc2n1Cc1ccc(OC)c(OC)c1,i,-8,0,2,110,3,/,/,/,
COc1ccc(-n2nc(C(=O)NCC(=O)N3CCN(c4ccccc4F)CC3)c3ccccc3c2=O)cc1OC,i,-5,1,-167,103,0,/,/,/,
COCc1cc(C)nc(NN=Cc2ccc(-c3cc(C(=O)O)ccc3Cl)o2)c1C#N,/,/,/,6,/,/,/,/,/,
Cc1ccc(-n2c(SCC(=O)NCc3ccco3)nc3sc4c(c3c2=O)CC(C)(C)SC4)cc1,i,71*,16*,-4,104,-1,20*,32*,64*,RORg counter=5.6*
CC1Cc2ccccc2N1C(=O)CON=Cc1ccccc1OC(F)F (stereo not given),/,/,/,1,/,/,/,/,/,
COc1cc(OC)cc(C(=O)N(Cc2ccco2)c2c(N)n(Cc3ccccc3)c(=O)[nH]c2=O)c1,/,17*,-2,1,/,/,/,/,-4,
COc1cccc(NC(=O)CSc2nc3ncc(Br)cc3[nH]2)c1,i,104*,22*,2,86,-1,7,11*,101*,RORg counter=i
CC(=O)Nc1ccc(NC(=O)C(C)OC(=O)/C(C#N)=C/c2ccc(N(C)C)cc2)cc1 (stereo not given),i,18*,17*,/,102,2,20*,37*,14*,
CCN(CC)Cc1cc(NC2=NS(=O)(=O)c3ccccc32)ccc1OC(=O)C(C)C,i,-1,-2,8,94,-2,/,/,/,
c1cn(CCCNc2ncnc3nc[nH]c23)cn1,i,4,1,1,107,-2,/,/,/,
COc1cccc(C(=O)Nc2ccc3c(C)cc(=O)oc3c2)c1,i,20*,9.7*,-83,104,-4,21*,31*,0,
Cc1ccc(NC(=O)CN(C)C(=O)COc2ncnc3ccc(Br)cc23)cc1,/,21*,21*,1,94,0,9.1*,8,17*,PG9 bind DR=i;PGV04 DR counter=i;PG126 binding DR=i
CC(C)c1ccc(NC(=O)CSc2nc(=O)[nH]c3c2CCCC3)cc1,i,6,0,2,103,-2,/,/,/,
